Test results as given in ChEMBL document CHEMBL2177043, “HIV-1 X4 activities of polycationic "viologen" based dendrimers by interaction with the chemokine receptor CXCR4: study of structure-activity relationship” (J Med Chem, 2012).
Calls of active or inactive are those of the source. No cut-off for these calls is given here.

Experiments:
[1] = target: T1, C-X-C chemokine receptor type 4 (Homo sapiens, UniProt P61073); test: Agonist activity against CXCR4 expressed in U87.CD.CXCR4 cells assessed as stimulation of calcium signaling incubated for 10 mins by FLIPR; assay type: functional, cell-based
Outline: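 U87.CD4 cells stably carrying CXCR4 or CCR5, trypsinized and seeded at 2 × 10⁴ cells/well on 0.2% gelatin the day before. Loaded with Fluo-3 AM (4 μM, 45 min, 37 °C), washed, then exposed to test agents alone at varied concentrations in assay buffer for 10 min at 37 °C. Cytosolic Ca²⁺ rise monitored over time by FLIPR to detect any agonist-triggered signal.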

[2] = target: T2, C-C chemokine receptor type 5 (Homo sapiens, UniProt P51681); test: Antagonist activity against CCR5 expressed in U87.CD4.CCR5 cells assessed as inhibition of CCL3L1-induced calcium signaling incubated for 10 mins by FLIPR; assay type: functional, cell-based
Outline: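 U87.CD4.CCR5 cells seeded at 2 × 10⁴/well on 0.2% gelatin the day before, loaded with 4 μM Fluo-3 AM for 45 min at 37 °C, washed, then preincubated with compounds at varied concentrations in assay buffer for 10 min at 37 °C. Stimulated with 10 ng/mL LD78β (CCL3L1); Ca²⁺ flux recorded by FLIPR.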

[3] = Cytotoxicity against human PBMC cells by MTT assay; assay type: cell-based
[4] = test system: Human immunodeficiency virus 1; test: Antiviral activity against X4 HIV1 NL4.3 infected in human PBMC assessed as inhibition of viral replication pre-incubated for 30 mins measured 5 days post infection by MTT assay; assay type: functional, organism-based; conditions: Human immunodeficiency virus 1, NL4.3
Outline: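 Human PBMC infected with HIV-1 NL4.3. IC₅₀ is the concentration inhibiting viral replication by 50%, averaged over two independent experiments. Cytotoxicity (CC₅₀, 50% loss of PBMC viability) evaluated in the same assay.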

[5] = Cytotoxicity against human MT4 cells by MTT assay; assay type: cell-based
[6] = test system: Human immunodeficiency virus 1; test: Antiviral activity against X4 HIV1 NL4.3 infected in human MT4 cells assessed as inhibition of viral replication pre-incubated for 30 mins […]; assay type: functional, organism-based; conditions: Human immunodeficiency virus 1, NL4.3, MT4
[7] = target: T1, C-X-C chemokine receptor type 4; test: Antagonist activity against CXCR4 expressed in U87.CD.CXCR4 cells assessed as inhibition of CXCL12-induced calcium signaling incubated for 10 mins by FLIPR; assay type: functional, cell-based
Outline: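 U87.CD4.CXCR4 cells seeded at 2 × 10⁴/well on 0.2% gelatin the day before, loaded with 4 μM Fluo-3 AM for 45 min at 37 °C, washed, then preincubated with compounds at varied concentrations in assay buffer for 10 min at 37 °C. Challenged with 25 ng/mL CXCL12; Ca²⁺ flux followed over time by FLIPR.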

[8] = target: T1, C-X-C chemokine receptor type 4; test: Inhibition of CXCL-12'AF647 binding to CXCR4 in human SUPT1 cells incubated for 15 mins by FACS; assay type: cell-based
Outline: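 SupT1 cells (high CXCR4) washed, then incubated 15 min at room temperature with compounds at varied concentrations in HBSS containing 20 mM HEPES and 0.2% BSA, pH 7.4. CXCL12-AF647 added at 25 ng/mL final for 30 min at room temperature. Cells washed, fixed in 1% paraformaldehyde, and read by flow cytometry on FL4.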

[9] = target: T1, C-X-C chemokine receptor type 4; test: Inhibition of anti-CXCR4 mAbs clone 1D9 binding to CXCR4 in human SUPT1 cells incubated for 30 mins by FACS
[10] = target: T1, C-X-C chemokine receptor type 4; test: Inhibition of anti-CXCR4 mAbs clone 173 binding to CXCR4 in human SUPT1 cells incubated for 30 mins by FACS
[11] = target: T1, C-X-C chemokine receptor type 4; test: Inhibition of anti-CXCR4 mAbs clone 12G5 binding to CXCR4 in human SUPT1 cells incubated for 30 mins by FACS
[12] = target: T2, C-C chemokine receptor type 5; test: Agonist activity against CCR5 expressed in U87.CD4.CCR5 cells assessed as stimulation of calcium signaling incubated for 10 mins by FLIPR
[13] = target: T2, C-C chemokine receptor type 5; test: Antagonist activity against CCR5 expressed in U87.CD4.CCR5 cells assessed as inhibition of CCL3L1-induced calcium signaling incubated for 10 mins by FLIPR

T1 sequence (P61073 whole entry): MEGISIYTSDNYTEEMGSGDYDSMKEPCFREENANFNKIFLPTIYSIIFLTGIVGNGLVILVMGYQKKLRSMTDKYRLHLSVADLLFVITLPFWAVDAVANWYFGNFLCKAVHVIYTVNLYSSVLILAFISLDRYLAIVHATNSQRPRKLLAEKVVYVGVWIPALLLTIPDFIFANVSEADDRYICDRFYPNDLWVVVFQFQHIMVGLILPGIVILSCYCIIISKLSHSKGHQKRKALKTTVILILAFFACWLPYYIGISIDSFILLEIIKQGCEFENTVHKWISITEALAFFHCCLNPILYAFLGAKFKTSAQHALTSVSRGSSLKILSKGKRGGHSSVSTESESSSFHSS
T2 sequence (P51681 whole entry, looked up): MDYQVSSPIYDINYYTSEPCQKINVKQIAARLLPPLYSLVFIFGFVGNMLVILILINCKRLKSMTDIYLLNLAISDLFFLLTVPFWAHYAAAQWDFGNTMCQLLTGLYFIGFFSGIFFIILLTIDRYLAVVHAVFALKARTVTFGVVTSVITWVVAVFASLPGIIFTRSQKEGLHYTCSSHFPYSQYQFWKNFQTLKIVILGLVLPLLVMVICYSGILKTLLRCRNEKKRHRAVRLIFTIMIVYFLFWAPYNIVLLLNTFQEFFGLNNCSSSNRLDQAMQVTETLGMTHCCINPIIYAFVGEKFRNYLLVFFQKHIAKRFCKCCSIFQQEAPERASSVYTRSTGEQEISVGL

CC[n+]1ccc(-c2cc[n+](Cc3cc(C[n+]4ccc(-c5cc[n+](CC)cc5)cc4)cc(C[n+]4ccc(-c5cc[n+](Cc6cc(C[n+]7ccc(-c8cc[n+](Cc9cc(C[n+]%10ccc(-c%11cc[n+](CC)cc%11)cc%10)cc(C[n+]%10ccc(-c%11cc[n+](CC)cc%11)cc%10)c9)cc8)cc7)cc(C[n+]7ccc(-c8cc[n+](Cc9cc(C[n+]%10ccc(-c%11cc[n+](Cc%12cc(C[n+]%13ccc(-c%14cc[n+](Cc%15cc(C[n+]%16ccc(-c%17cc[n+](CC)cc%17)cc%16)cc(C[n+]%16ccc(-c%17cc[n+](CC)cc%17)cc%16)c%15)cc%14)cc%13)cc(C[n+]%13ccc(-c%14cc[n+](Cc%15cc(C[n+]%16ccc(-c%17cc[n+](CC)cc%17)cc%16)cc(C[n+]%16ccc(-c%17cc[n+](CC)cc%17)cc%16)c%15)cc%14)cc%13)c%12)cc%11)cc%10)cc(C[n+]%10ccc(-c%11cc[n+](Cc%12cc(C[n+]%13ccc(-c%14cc[n+](Cc%15cc(C[n+]%16ccc(-c%17cc[n+](CC)cc%17)cc%16)cc(C[n+]%16ccc(-c%17cc[n+](CC)cc%17)cc%16)c%15)cc%14)cc%13)cc(C[n+]%13ccc(-c%14cc[n+](Cc%15cc(C[n+]%16ccc(-c%17cc[n+](CC)cc%17)cc%16)cc(C[n+]%16ccc(-c%17cc[n+](CC)cc%17)cc%16)c%15)cc%14)cc%13)c%12)cc%11)cc%10)c9)cc8)cc7)c6)cc5)cc4)c3)cc2)cc1.F[P-](F)(F)(F)(F)F.F[P-](F)(F)(F)(F)F.F[P-](F)(F)(F)(F)F.F[P-](F)(F)(F)(F)F.F[P-](F)(F)(F)(F)F.F[P-](F)(F)(F)(F)F.F[P-](F)(F)(F)(F)F.F[P-](F)(F)(F)(F)F.F[P-](F)(F)(F)(F)F.F[P-](F)(F)(F)(F)F.F[P-](F)(F)(F)(F)F.F[P-](F)(F)(F)(F)F.F[P-](F)(F)(F)(F)F.F[P-](F)(F)(F)(F)F.F[P-](F)(F)(F)(F)F.F[P-](F)(F)(F)(F)F.F[P-](F)(F)(F)(F)F.F[P-](F)(F)(F)(F)F.F[P-](F)(F)(F)(F)F.F[P-](F)(F)(F)(F)F.F[P-](F)(F)(F)(F)F.F[P-](F)(F)(F)(F)F.F[P-](F)(F)(F)(F)F.F[P-](F)(F)(F)(F)F.F[P-](F)(F)(F)(F)F.F[P-](F)(F)(F)(F)F.F[P-](F)(F)(F)(F)F.F[P-](F)(F)(F)(F)F.F[P-](F)(F)(F)(F)F.F[P-](F)(F)(F)(F)F.F[P-](F)(F)(F)(F)F.F[P-](F)(F)(F)(F)F.F[P-](F)(F)(F)(F)F.F[P-](F)(F)(F)(F)F.F[P-](F)(F)(F)(F)F.F[P-](F)(F)(F)(F)F.F[P-](F)(F)(F)(F)F.F[P-](F)(F)(F)(F)F.F[P-](F)(F)(F)(F)F.F[P-](F)(F)(F)(F)F.F[P-](F)(F)(F)(F)F.F[P-](F)(F)(F)(F)F
Activity [1]: inactive | IC50 [2]: 0.542 µM | CC50 [3]: 20 µg/mL | IC50 [4]: 1.07 µg/mL | CC50 [5]: 9 µg/mL | IC50 [6]: 1.4 µg/mL | IC50 [7]: 0.0891 µM | inhibition [7]: Dose-dependent effect | IC50 [8]: 0.101 µM | IC50 [9]: 0.18 µM | inhibition [9]: Dose-dependent effect | IC50 [10]: 0.108 µM | inhibition [10]: Dose-dependent effect | IC50 [11]: 0.111 µM | inhibition [11]: Dose-dependent effect | Activity [12]: inactive | inhibition [13]: Dose-dependent effect

Cc1cn(CCC[n+]2ccc(-c3cc[n+](Cc4cc(C[n+]5ccc(-c6cc[n+](CCCn7cc(C)c(=O)[nH]c7=O)cc6)cc5)cc(-[n+]5ccc(-c6cc[n+](-c7cc(C[n+]8ccc(-c9cc[n+](CCCn%10cc(C)c(=O)[nH]c%10=O)cc9)cc8)cc(C[n+]8ccc(-c9cc[n+](CCCn%10cc(C)c(=O)[nH]c%10=O)cc9)cc8)c7)cc6)cc5)c4)cc3)cc2)c(=O)[nH]c1=O.F[P-](F)(F)(F)(F)F.F[P-](F)(F)(F)(F)F.F[P-](F)(F)(F)(F)F.F[P-](F)(F)(F)(F)F.F[P-](F)(F)(F)(F)F.F[P-](F)(F)(F)(F)F.F[P-](F)(F)(F)(F)F.F[P-](F)(F)(F)(F)F.F[P-](F)(F)(F)(F)F.F[P-](F)(F)(F)(F)F
Activity [1]: inactive | IC50 [2]: > 32.2 µM | CC50 [3]: > 100 µg/mL | IC50 [4]: 4.62 µg/mL | CC50 [5]: > 100 µg/mL | IC50 [6]: 2.4 µg/mL | IC50 [7]: 21 µM | inhibition [7]: Dose-dependent effect | IC50 [8]: 3.4 µM | IC50 [9]: 3.08 µM | inhibition [9]: Dose-dependent effect | IC50 [10]: 0.66 µM | inhibition [10]: Dose-dependent effect | IC50 [11]: 0.724 µM | inhibition [11]: Dose-dependent effect | Activity [12]: inactive | inhibition [13]: Dose-dependent effect

CC[n+]1ccc(-c2cc[n+](Cc3cc(C[n+]4ccc(-c5cc[n+](CC)cc5)cc4)cc(-[n+]4ccc(-c5cc[n+](-c6cc(C[n+]7ccc(-c8cc[n+](CC)cc8)cc7)cc(C[n+]7ccc(-c8cc[n+](CC)cc8)cc7)c6)cc5)cc4)c3)cc2)cc1.F[P-](F)(F)(F)(F)F.F[P-](F)(F)(F)(F)F.F[P-](F)(F)(F)(F)F.F[P-](F)(F)(F)(F)F.F[P-](F)(F)(F)(F)F.F[P-](F)(F)(F)(F)F.F[P-](F)(F)(F)(F)F.F[P-](F)(F)(F)(F)F.F[P-](F)(F)(F)(F)F.F[P-](F)(F)(F)(F)F
Activity [1]: inactive | IC50 [2]: > 39.2 µM | CC50 [3]: > 100 µg/mL | IC50 [4]: 5.6 µg/mL | CC50 [5]: > 100 µg/mL | IC50 [6]: 1.1 µg/mL | IC50 [7]: 24 µM | inhibition [7]: Dose-dependent effect | IC50 [8]: 5.8 µM | IC50 [9]: 3.36 µM | inhibition [9]: Dose-dependent effect | IC50 [10]: 0.544 µM | inhibition [10]: Dose-dependent effect | IC50 [11]: 0.768 µM | inhibition [11]: Dose-dependent effect | Activity [12]: inactive | inhibition [13]: Dose-dependent effect
